# ChEMBL document CHEMBL1137941, “Doxorubicin prodrug on the basis of tert-butyl cephalosporanate sulfones” (Bioorg Med Chem Lett, 2004)
# Active and inactive are the calls of the source. No cut-off for these calls is given here.
# How the values were obtained:
# Mus musculus [1] = assay: Physiological change in cardiomyocytes after the treatment of male JRC healthy mice by the administration of compound at dose of 1.5 mg/kg/day cells isolated on the 9th day by using MTT assay; format: functional
# How it was run: (§1)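 Male JRC mice, healthy or bearing Sarcoma S-180, were dosed on days 1, 2, 3, 4 and 7. Cardiomyocytes were isolated on day 9 and resuspended in DMEM with 4% FBS, 2 mM glutamine, 13 mM NaHCO₃, 10 mM HEPES and streptomycin. After 4 h at 37° (95% air/5% CO₂), serum was omitted. Intracellular peptide was read by Coomassie Blue and mitochondrial redox by MTT, against cells from untreated animals.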
# Mus musculus [2] = assay: Physiological change in cardiomyocytes after the treatment of male JRC healthy mice by the administration of compound at dose of 5.0 mg/kg/day cells isolated on the 9th day by using CB assay; format: functional; how it was run: as §1
# MG-22A [3] = assay: In vitro inhibitory activity against mouse hepatoma cell line (MG-22A) using CV coloration; format: functional, cell-based
# HT-1080 [4] = assay: In vitro cytotoxic concentration against human fibrosarcoma cell line (HT1080) using MTT coloration; format: functional, cell-based
# B16 [5] = assay: Growth inhibitory effect when administered at dose of 2.0 mg/kg/day given in the schedule of 1,2,3,4,7 day against (B16) mouse melanoma at fourteenth day was determined; format: functional
# How it was run: (§2)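 Mice given the agent on days 1, 2, 3, 4 and 7. Doxorubicin was given in physiological solution (0.9% NaCl, pH 6.2). Prodrugs were given in the same solution with 2% DMSO and 0.3% agarose. Tumour growth inhibition (%) was read on fixed days against a vehicle-treated control; in the 2.0 mg/kg/day series, controls received physiological solution only. Negative values mean tumour growth was activated.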
# Mus musculus [6] = assay: Physiological change in cardiomyocytes after the treatment of male JRC healthy mice by the administration of compound at dose of 5.0 mg/kg/day cells isolated on the 9th day by using MTT assay; format: functional; how it was run: as §1
# B16 [7] = assay: Growth inhibitory effect when administered at dose of 1.5 mg/kg/day given in the schedule of 1,2,3,4,7 day against (B16) mouse melanoma at fourteenth day was determined; format: functional; settings: B16, read-out: Inhibition; how it was run: as §2
# CCRF S-180 [8] = assay: Growth inhibitory effect when administered at dose of 2.0 mg/kg/day given in the schedule of 1,2,3,4,7 day against Sarcoma S-180 tumor transplanted in male JRC mice at fourteenth day was determined; format: functional, organism-based; settings: Mus musculus
# B16 [9] = assay: Growth inhibitory effect when administered at dose of 5.0 mg/kg/day given in the schedule of 1,2,3,4,7 day against (B16) mouse melanoma at fourteenth day was determined; format: functional; how it was run: as §2
# MG-22A [10] = assay: In vitro cytotoxic concentration against mouse hepatoma cell line (MG-22A) using MTT coloration; format: functional, cell-based
# HT-1080 [11] = assay: In vitro inhibitory activity against human fibrosarcoma cell line (HT1080) using CV coloration; format: functional, cell-based
# B16 [12] = assay: In vitro inhibitory activity against mouse melanoma cell line (B16) using CV coloration; format: functional, cell-based
# Mus musculus [13] = assay: Physiological change in cardiomyocytes after the treatment of male JRC healthy mice by the administration of compound at dose of 1.5 mg/kg/day cells isolated on the 9th day by using CB assay; format: functional; how it was run: as §1
# Mus musculus [14] = assay: Physiological change in cardiomyocytes after the treatment of male JRC mice with transplanted sarcoma S-180 by the administration of compound at dose of 1.5 mg/kg/day cells isolated on the 9th day by using MTT assay; format: functional; how it was run: as §1
# Mus musculus [15] = assay: Physiological change in cardiomyocytes after the treatment of male JRC mice with transplanted sarcoma S-180 by the administration of compound at dose of 5.0 mg/kg/day cells isolated on the 9th day by using MTT assay; format: functional; how it was run: as §1
# N2a [16] = assay: In vitro inhibitory activity against mouse neuroblastoma (neuro 2A) using CV coloration; format: functional, cell-based
# CCRF S-180 [17] = assay: Growth inhibitory effect administered at dose of 1.5 mg/kg/day given in the schedule of 1,2,3,4,7 day against Sarcoma S-180 tumor transplanted in male JRC mice at eleventh day was determined; format: functional; settings: Mus musculus, in the assay text read “seventh day” for “eleventh day”; how it was run: as §2
# Mus musculus [18] = assay: Physiological change in cardiomyocytes after the treatment of male JRC mice with transplanted sarcoma S-180 by the administration of compound at dose of 1.5 mg/kg/day cells isolated on the 9th day by using CB assay; format: functional; how it was run: as §1
# CCRF S-180 [19] = assay: Growth inhibitory effect administered at dose of 1.5 mg/kg/day given in the schedule of 1,2,3,4,7 day against Sarcoma S-180 tumor transplanted in male JRC mice at fourteenth day was determined; format: functional; settings: Mus musculus, in the assay text read “ninth day” for “fourteenth day”; how it was run: as §2
# N2a [20] = assay: In vitro cytotoxic concentration against mouse neuroblastoma (neuro 2A) using MTT coloration; format: functional, cell-based
# Mus musculus [21] = assay: Physiological change in cardiomyocytes after the treatment of male JRC mice with transplanted sarcoma S-180 by the administration of compound at dose of 5.0 mg/kg/day cells isolated on the 9th day by using CB assay; format: functional; how it was run: as §1
# CCRF S-180 [22] = assay: Growth inhibitory effect when administered at dose of 5.0 mg/kg/day given in the schedule of 1,2,3,4,7 day against Sarcoma S-180 tumor transplanted in male JRC mice at fourteenth day was determined; format: functional, Mus musculus; how it was run: as §2
# B16 [23] = assay: Growth inhibitory effect when administered at dose of 1.5 mg/kg/day given in the schedule of 1,2,3,4,7 day against (B16) mouse melanoma at eleventh day was determined; format: functional; settings: B16, read-out: Inhibition; how it was run: as §2
# B16 [24] = assay: Growth inhibitory effect when administered at dose of 2.0 mg/kg/day given in the schedule of 1,2,3,4,7 day against (B16) mouse melanoma at eleventh day was determined; ND= No data; format: functional; how it was run: as §2
# B16 [25] = assay: Growth inhibitory effect when administered at dose of 5.0 mg/kg/day given in the schedule of 1,2,3,4,7 day against (B16) mouse melanoma at eleventh day was determined; format: functional; how it was run: as §2
# B16 [26] = assay: In vitro cytotoxic concentration against mouse melanoma cell line (B16) using MTT coloration; format: functional, cell-based
# B16 [27] = assay: Growth inhibitory effect administered at dose of 5.0 mg/kg/day given in the schedule of 1,2,3,4,7 day against (B16) mouse melanoma at fourteenth day was determined; format: functional; how it was run: as §2
# CCRF S-180 [28] = assay: Growth inhibitory effect administered at dose of 5.0 mg/kg/day given in the schedule of 1,2,3,4,7 day against Sarcoma S-180 tumor transplanted in male JRC mice at fourteenth day was determined; format: functional; settings: Mus musculus; how it was run: as §2
# CCRF S-180 [29] = assay: Growth inhibitory effect administered at dose of 5.0 mg/kg/day given in the schedule of 1,2,3,4,7 day against Sarcoma S-180 tumor transplanted in male JRC mice at eleventh day was determined; format: functional; settings: Mus musculus; how it was run: as §2
# B16 [30] = assay: Growth inhibitory effect administered at dose of 5.0 mg/kg/day given in the schedule of 1,2,3,4,7 day against (B16) mouse melanoma at eleventh day was determined; format: functional; how it was run: as §2
# B16 [31] = assay: Growth inhibitory effect administered at dose of 1.5 mg/kg/day given in the schedule of 1,2,3,4,7 day against (B16) mouse melanoma at eleventh day was determined; format: functional; how it was run: as §2
# B16 [32] = assay: Growth inhibitory effect administered at dose of 1.5 mg/kg/day given in the schedule of 1,2,3,4,7 day against (B16) mouse melanoma at fourteenth day was determined; format: functional; how it was run: as §2
# B16 [33] = assay: Growth inhibitory effect administered at dose of 2.0 mg/kg/day given in the schedule of 1,2,3,4,7 day against (B16) mouse melanoma at eleventh day was determined; format: functional; how it was run: as §2
# CCRF S-180 [34] = assay: Growth inhibitory effect administered at dose of 1.5 mg/kg/day given in the schedule of 1,2,3,4,7 day against Sarcoma S-180 tumor transplanted in male JRC mice at fourteenth day was determined; No effect; format: functional, organism-based; settings: Mus musculus; how it was run: as §2
# CCRF S-180 [35] = assay: Growth inhibitory effect of compound when administered at dose of 1.5 mg/kg/day given in the schedule of 1,2,3,4,7 day against Sarcoma S-180 tumor transplanted in male JRC mice was determined; No effect; settings: Mus musculus
IC50 (MG-22A [3]),IC50 (HT-1080 [11]),IC50 (B16 [12]),IC50 (N2a [16]),Compound,Activity (Mus musculus [1]),Activity (Mus musculus [2]),IC50 (HT-1080 [4]),Activity (Mus musculus [6]),IC50 (MG-22A [10]),Activity (Mus musculus [13]),Activity (Mus musculus [14]),Activity (Mus musculus [15]),Activity (Mus musculus [18]),IC50 (N2a [20]),Activity (Mus musculus [21]),IC50 (B16 [26]),inhibition in vivo at 5 mg/kg/day (CCRF S-180 [28]),inhibition in vivo at 5 mg/kg/day (CCRF S-180 [29]),inhibition in vivo at 1.5 mg/kg/day (B16 [31]),inhibition in vivo at 1.5 mg/kg/day (B16 [32]),other results
< 0.001 µg/mL,0.17 µg/mL,0.001 µg/mL,0.004 µg/mL,"COc1cccc2c1C(=O)c1c(O)c3c(c(O)c1C2=O)C[C@@](O)(C(=O)CO)C[C@@H]3O[C@H]1C[C@H](N)C(O)[C@H](C)O1 (single isomer, unassigned) [DOXORUBICIN]",40,60,0.31 µg/mL,39,0.73 µg/mL,83,114,130,90,< 0.001 µg/mL,81,< 0.001 µg/mL,–,–,–,–,"inhibition in vivo at 2 mg/kg/day (B16 [5]): 70%; inhibition in vivo at 1.5 mg/kg/day (B16 [7]): 60%; inhibition (CCRF S-180 [8]): Not detectable; inhibition in vivo at 5 mg/kg/day (B16 [9]): 75%; inhibition in vivo at 1.5 mg/kg/day (CCRF S-180 [17]): 7%; inhibition in vivo at 1.5 mg/kg/day (CCRF S-180 [19]): 28%; Inhibition (CCRF S-180 [22]): 37%; inhibition in vivo at 5 mg/kg/day (CCRF S-180 [22]; Mus musculus, CCRF S-180, read-out: Inhibition): 37%; inhibition in vivo at 1.5 mg/kg/day (B16 [23]): 70%; inhibition in vivo at 2 mg/kg/day (B16 [24]): 25%; inhibition in vivo at 5 mg/kg/day (B16 [25]): 65%"
0.07 µg/mL,0.4 µg/mL,0.09 µg/mL,0.04 µg/mL,COc1cccc2c1C(=O)c1c(O)c3c(c(O)c1C2=O)C[C@@](O)(C(=O)CO)C[C@@H]3OC1C[C@H](NC(=O)OCC2=C(C(=O)OC(C)(C)C)N3C(=O)/C(=C/C(=O)OC(C)(C)C)[C@@H]3S(=O)(=O)C2)[C@@H](O)[C@H](C)O1 (stereo partly specified),54,75,0.5 µg/mL,102,0.07 µg/mL,87,270,360,92,0.04 µg/mL,90,0.5 µg/mL,22%,-10%,13%,-49%,inhibition in vivo at 5 mg/kg/day (B16 [27]): 16%; inhibition in vivo at 5 mg/kg/day (B16 [30]): 11%
0.03 µg/mL,0.02 µg/mL,0.03 µg/mL,0.001 µg/mL,COc1cccc2c1C(=O)c1c(O)c3c(c(O)c1C2=O)C[C@@](O)(C(=O)CO)C[C@@H]3O[C@H]1C[C@H](NC(=O)OCC2=C(C(=O)OC(C)(C)C)N3C(=O)[C@@H](Cl)[C@@H]3S(=O)(=O)C2)[C@@H](O)[C@H](C)O1,85,90,0.08 µg/mL,87,0.04 µg/mL,92,225,230,106,0.008 µg/mL,70,0.04 µg/mL,30%,72%,75%,26%,"Inhibition (B16 [33]): 86%; inhibition in vivo at 2 mg/kg/day (B16 [33]; Mus musculus, B16, read-out: Inhibition): 86%; inhibition (CCRF S-180 [34]): inactive; inhibition (CCRF S-180 [35]): inactive"
6 µg/mL,6 µg/mL,3 µg/mL,2 µg/mL,CC1=C(C(=O)OC(C)(C)C)N2C(=O)[C@H](Cl)[C@H]2S(=O)(=O)C1,–,–,6 µg/mL,–,2 µg/mL,–,–,–,–,2 µg/mL,–,2 µg/mL,–,–,–,–,–
